The values that follow come from paper PMC8939876 (RSC Advances, 2019).

Where only a bound is given, the exact number is not on record here.

Type in all cases: cell-based
For series [1], the system named is Plasmodium falciparum Dd2 (MDR strain with Old World genetic background). Conditions: DD2, read-out: In vitro activity (IC50 nM) Dd2.
The next series has as its system HepG2 cells. Put plainly: HepG2 cytotoxicity assay. Conditions: Homo sapiens, HepG2, read-out: Cytotoxicity (nM) vs. HepG2. The method, boiled down: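 HepG2 cells kept in RPMI-1640 with 10% FBS (37 °C, 5% CO2) were seeded at 2 × 10^4/well and left to attach overnight. Test compound (10 mM DMSO stock) was serially diluted in medium and applied for 24–36 h. Cells then had fresh medium for 24 h more, then resazurin (final 10 μM) for 3 h. Fluorescence read at ex 560/em 590 nm. IC50 from nonlinear logistic regression.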

Series [2] has as its system panel of Plasmodium falciparum malaria parasites. The note with it: for antimalarial activity against all tested strains (in words): D6, Dd2, 7G8 strains; for therapeutic index (the ratio of cytotoxicity to antimalarial therapeutic efficacy): HepG2 cytotoxicity vs antimalarial IC50.
Series [3] has as its system Plasmodium falciparum 7G8 (MDR strain with New World genetic background). Conditions: 7G8, read-out: In vitro activity (IC50 nM) 7G8.
Series [4] relates to Plasmodium falciparum D6 (CQ-sensitive). The note with it: D6, read-out: In vitro activity (IC50 nM) D6.

In the case of `COc1cccc2c(=O)c3cc(OC(F)(F)F)ccc3[nH]c12` [2v, 5-Methoxy-2-(trifluoromethoxy)acridin-9(10H)-one], the IC50 in series [1] is 15.5 nM; in series [3], 46.3 nM; in series [4] it was 27.7 nM. The CC50 in the series on HepG2 cells turned out to be 139000 nM. Besides, the “antimalarial activity against all tested strains (in words)” value (“antimalarial activity” below) in series [2] is “excellent activity”. In series [2], the “therapeutic index (the ratio of cytotoxicity to antimalarial therapeutic efficacy)” value is given as “high”.
With `COc1ccc2[nH]c3c(OC(F)(F)F)cccc3c(=O)c2c1` [2q, 2-Methoxy-5-(trifluoromethoxy)acridin-9(10H)-one], the IC50 was 1680 nM in series [1], more than 2500 nM in series [3] and 1490 nM in series [4]. The CC50 in the series with HepG2 cells was more than 200000 nM.
`COc1ccc2c(=O)c3cc(S(=O)(=O)C(F)(F)F)ccc3[nH]c2c1` [2g, 6-Methoxy-2-((trifluoromethyl)sulfonyl)acridin-9(10H)-one]: the IC50 in series [1] was determined as 11.6 nM; in series [3], 22.2 nM; in series [4] it was 11.6 nM. The CC50 in the series on HepG2 cells was more than 200000 nM. In series [2], the “antimalarial activity” value is recorded as “excellent activity”. Moreover, the “therapeutic index (the ratio of cytotoxicity to antimalarial therapeutic efficacy)” value in series [2] is “high”.
As for `COc1ccc2[nH]c3cc(F)cc(F)c3c(=O)c2c1` [2s, 1,3-Difluoro-7-methoxyacridin-9(10H)-one], the IC50 in series [1] was 0.29 nM; in series [3], 0.2 nM; in series [4], 0.05 nM. In addition, the CC50 in the series on HepG2 cells was more than 200000 nM. Moreover, the “antimalarial activity” value in series [2] was “excellent activity”. For the same compound, in series [2], the “therapeutic index (the ratio of cytotoxicity to antimalarial therapeutic efficacy)” value is “high”.
Regarding `COc1ccc2[nH]c3ccc(Oc4ccc(Cl)cc4)cc3c(=O)c2c1` [2p, 2-(4-Chlorophenoxy)-7-methoxyacridin-9(10H)-one], the results for the IC50 in series [1], in series [3] and in series [4] were 513 nM, 911 nM and 573 nM, respectively. The CC50 in the series with HepG2 cells was more than 200000 nM.
Turning to `COc1ccc2[nH]c3ccc(OC(F)(F)F)cc3c(=O)c2c1` [2o, 2-Methoxy-7-(trifluoromethoxy)acridin-9(10H)-one], the results for the IC50 in series [1], in series [3] and in series [4] were 425 nM, 437 nM and 632 nM, respectively. Besides, in the series with HepG2 cells, the CC50 is more than 200000 nM.
On the same counts, the results for `COc1ccc2c(=O)c3cc([N+](=O)[O-])ccc3[nH]c2c1` [2j, 6-Methoxy-2-nitroacridin-9(10H)-one] are 98.1 nM, 35 nM, 84.1 nM and more than 200000 nM.
For `COc1ccc2c(=O)c3cccc(OC(F)(F)F)c3[nH]c2c1` [2f, 3-Methoxy-5-(trifluoromethoxy)acridin-9(10H)-one], the figures for the IC50 in series [1], in series [3] and in series [4] were 753 nM, 1140 nM and 782 nM, respectively. Also, the CC50 in the series on HepG2 cells was more than 200000 nM.
For `COc1ccc2c(=O)c3cc(Oc4ccc(Cl)cc4)ccc3[nH]c2c1` [2e, 2-(4-Chlorophenoxy)-6-methoxyacridin-9(10H)-one], the values for the IC50 in series [1], in series [3] and in series [4] were 11.7 nM, 13.5 nM and 8.84 nM, respectively. Further, the CC50 in the series with HepG2 cells was more than 200000 nM. The “antimalarial activity” value in series [2] was “excellent activity”. Moreover, the “therapeutic index (the ratio of cytotoxicity to antimalarial therapeutic efficacy)” value in series [2] is “high”.
For `Cc1ccc2[nH]c3ccc(OC(F)(F)F)cc3c(=O)c2c1` [2w, 2-Methyl-7-(trifluoromethoxy)acridin-9(10H)-one], the values for the IC50 in series [1], in series [3] and in series [4] were 49.2 nM, 109 nM and 63.1 nM, respectively. Also, the CC50 with HepG2 cells was more than 200000 nM.
For the compound `O=c1c2cc(OCCCl)ccc2[nH]c2cc(F)cc(F)c12` [2u, 7-(2-Chloroethoxy)-1,3-difluoroacridin-9(10H)-one], the IC50 in series [1] came to 0.91 nM; in series [3] it was 1.22 nM; in series [4] it was 11.6 nM. In the series on HepG2 cells, the CC50 was more than 200000 nM. Also, the “antimalarial activity” value in series [2] is reported as “excellent activity”. In series [2], the “therapeutic index (the ratio of cytotoxicity to antimalarial therapeutic efficacy)” value is listed as “high”.
Take `O=c1c2cc(OC(F)(F)F)ccc2[nH]c2cc3ccccc3cc12` [2x, 2-(Trifluoromethoxy)benzo[b]acridin-12(5H)-one]: the IC50 in series [1] worked out at 0.563 nM; in series [3], 16.5 nM; in series [4], 7.03 nM. Moreover, the CC50 in the series with HepG2 cells is more than 200000 nM. In addition, the “antimalarial activity” value in series [2] is recorded as “excellent activity”. In addition, the “therapeutic index (the ratio of cytotoxicity to antimalarial therapeutic efficacy)” value in series [2] is on record as “high”.
Take `COc1ccc2c(=O)c3cc(C#N)ccc3[nH]c2c1` [2i, 6-Methoxy-9-oxo-9,10-dihydroacridine-2-carbonitrile]: the IC50 in series [1] came out at 177 nM; in series [3], 228 nM; in series [4], 100 nM. Also, the CC50 in the series on HepG2 cells is more than 200000 nM.
As to `COc1ccc2[nH]c3ccc(C#N)cc3c(=O)c2c1` [2r, 7-Methoxy-9-oxo-9,10-dihydroacridine-2-carbonitrile], the IC50 was 932 nM in series [1], more than 2500 nM in series [3] and 983 nM in series [4]. In the series with HepG2 cells, the CC50 is more than 200000 nM.
As to `O=C1C(O)=C([C@H]2CC[C@H](c3ccc(Cl)cc3)CC2)C(=O)c2ccccc21` [ATV, atovaquone, reference compound], the IC50 in series [1] and in series [4] was 0.1 nM each time.
In the case of `COc1ccc2[nH]c3c(F)c(F)c(F)c(F)c3c(=O)c2c1` [2t, 1,2,3,4-Tetrafluoro-7-methoxyacridin-9(10H)-one], the IC50 was 1950 nM in series [1], 393 nM in series [3] and more than 2500 nM in series [4]. In the series with HepG2 cells, the CC50 is more than 200000 nM.
Regarding `CCN(CC)CCn1c2ccc([N+](=O)[O-])cc2c(=O)c2ccc(OC)cc21` [2l, 10-(2-(Diethylamino)ethyl)-6-methoxy-2-nitroacridin-9(10H)-one], the IC50 in series [1] stood at 684 nM; in series [3], 462 nM; in series [4] it was 405 nM. Further, the CC50 in the series on HepG2 cells was 12300 nM.
With `CCN(CC)CCCC(C)Nc1ccnc2cc(Cl)ccc12` (centres unmarked) [CQ, chloroquine, reference compound], the IC50 in series [3] worked out at 172 nM.
For `COc1ccc2c(=O)c3c(F)c(F)c(F)c(F)c3[nH]c2c1` [2n, 1,2,3,4-Tetrafluoro-6-methoxyacridin-9(10H)-one], the values for the IC50 in series [1], in series [3] and in series [4] were 325 nM, 41.8 nM and 257 nM, respectively. Also, in the series on HepG2 cells, the CC50 is more than 200000 nM.
For `COc1ccc2c(=O)c3cc(OC(F)(F)F)ccc3[nH]c2c1` [2d, 6-Methoxy-2-(trifluoromethoxy)acridin-9(10H)-one], the figures for the IC50 in series [1], in series [3] and in series [4] were 1.1 nM, 1.51 nM and 0.103 nM, respectively. In addition, the CC50 in the series on HepG2 cells was more than 200000 nM. The “antimalarial activity” value in series [2] is “excellent activity”. Moreover, the “therapeutic index (the ratio of cytotoxicity to antimalarial therapeutic efficacy)” value in series [2] is reported as “high”.

A word on the IC50: it is the concentration at which inhibition is half-maximal.
